Results of several laboratories.
Each line is one published result; the experiments were not run side by side.
Target: Serine/threonine-protein kinase 10 (STK10, Homo sapiens, UniProt O94804)

Compound | effect on | mode | technique | concentration | quantity | result
CN1CCN(C(=O)c2ccc(NC(=O)Nc3ccc(N(C)c4ccnc(Nc5ccc(CS(C)(=O)=O)cc5)n4)cc3)cc2)CC1 | binding | – | competition with immobilised ligand | 1 µM | remaining binding | 0.4%
C#Cc1cc(-c2cc(Nc3nc(N[C@@H](C)c4ccc(F)cn4)ncc3Cl)n[nH]2)ccc1C=O | enzyme activity | inhibitor | – | 0.2 µM | inhibition | 36.5%
C1=C/COCc2cc(ccc2OCCN2CCCC2)Nc2nccc(n2)-c2cccc(c2)COC/1 | cell-free assay | – | – | 0.1 µM | remaining signal | 89%
COc1ccc2oc(-c3ccc4nc(N)oc4c3)c/c(=N\c3ccccc3NC(=O)CCN)c2c1 | binding | – | – | 1 µM | remaining binding | 100%
C=CC(=O)N1CCC[C@@H](n2nc(-c3ccc(Oc4ccccc4)cc3)c3c(N)ncnc32)C1 | enzyme activity | inhibitor | – | 1 µM | inhibition | 46%
CCCCC(=O)Nc1ccc(-c2ccc3ncn(CCC)c(=O)c3c2)cn1 | binding | – | competition with immobilised ligand | 0.5 µM | remaining binding | 99%
C=CC(=O)N1CCC([C@@H]2CCNc3c(C(N)=O)c(-c4ccc(Oc5ccccc5)cc4)nn32)CC1 | enzyme activity | inhibitor | – | 1 µM | inhibition | 0%
Cc1ccc(NC(=O)c2ccnc(C(F)(F)F)c2)cc1-c1cc(OCCO)nc(N2CCOCC2)c1 | binding | – | competition with immobilised ligand | 1 µM | remaining binding | 21%
